Source: PubChem BioAssay AID602316 (Southern Research Specialized Biocontainment Screening …, 2012)
Calls of active or inactive are those of the source.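 Rule for the calls: active = inhibition of at least 30% at any tested concentration; inactive = the rest.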

These compounds were tested against M18 aspartyl aminopeptidase (Plasmodium falciparum 3D7) (assay: malaria aspartyl aminopeptidase M18 inhibitors – biochemical, QFRET, H-Glu-NHMec substrate, set 3, selectivity assay for PfM17LAP inhibitor project, dose response (AID 602316)). Settings: recombinant PfM18AAP, H-Glu-NHMec fluorogenic cleavage.
Summary of the method: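 Material: purified recombinant P. falciparum M18 aspartyl aminopeptidase (PFM18AAP); reagent: H-Glu-NHMec substrate, 0.1 mM; doses: 10-point twofold series, 100 to 0.2 µM, 2% DMSO; incubation: 90 min reaction, room temperature; technique: NHMec fluorescence at 370/460 nm; read-out: % inhibition and fitted IC50; benchmarks: no-enzyme background wells; repeats: each dose tested in triplicate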

IC50 | Structure (SMILES)
26.1 µM | CCCOc1ccc(CC(=O)NO)cc1
21.7 µM | CCCCOc1ccc(C(C)C(=O)NO)cc1 (stereo not drawn)
27.7 µM | CCC(C)Oc1ccc(CC(=O)NO)cc1 (stereo not drawn)
29.1 µM | CCCCOc1cccc(CC(=O)NO)c1

Same assay, conditions: recombinant PfM18AAP, H-Glu-NHMec fluorogenic cleavage; at 100 µM (top of the series)

inhibition | Structure (SMILES)
inactive | CCCOc1ccc(CC(=O)O)cc1
inactive | CCCCOc1ccc(CN(O)C(C)=O)cc1
inactive | CCCCOc1ccc(C(C)(C)C(=O)NO)cc1
inactive | CCCCOc1cccc(CC(=O)OC)c1
inactive | CCCCOc1ccc(C(C)C(=O)OC)cc1 (stereo not drawn)
inactive | CCCCOc1ccc(C(C)C(=O)O)cc1 (stereo not drawn)
inactive | CN(C)CCOc1ccc(CC(=O)O)cc1
inactive | CCCCOc1ccc(CN(O)C(=O)c2ccccc2)cc1
inactive | CCCCOc1ccc(C(C)(C)C(=O)O)cc1
